One compound from publication PMC8985159 (RSC Chemical Biology, 2022) can be followed below.

Molecules are shown by their SMILES.

The target of assay [1] is T1, human recombinant HDAC6 (Homo sapiens, UniProt Q9UBN7).
T1 sequence (Q9UBN7 1-1215): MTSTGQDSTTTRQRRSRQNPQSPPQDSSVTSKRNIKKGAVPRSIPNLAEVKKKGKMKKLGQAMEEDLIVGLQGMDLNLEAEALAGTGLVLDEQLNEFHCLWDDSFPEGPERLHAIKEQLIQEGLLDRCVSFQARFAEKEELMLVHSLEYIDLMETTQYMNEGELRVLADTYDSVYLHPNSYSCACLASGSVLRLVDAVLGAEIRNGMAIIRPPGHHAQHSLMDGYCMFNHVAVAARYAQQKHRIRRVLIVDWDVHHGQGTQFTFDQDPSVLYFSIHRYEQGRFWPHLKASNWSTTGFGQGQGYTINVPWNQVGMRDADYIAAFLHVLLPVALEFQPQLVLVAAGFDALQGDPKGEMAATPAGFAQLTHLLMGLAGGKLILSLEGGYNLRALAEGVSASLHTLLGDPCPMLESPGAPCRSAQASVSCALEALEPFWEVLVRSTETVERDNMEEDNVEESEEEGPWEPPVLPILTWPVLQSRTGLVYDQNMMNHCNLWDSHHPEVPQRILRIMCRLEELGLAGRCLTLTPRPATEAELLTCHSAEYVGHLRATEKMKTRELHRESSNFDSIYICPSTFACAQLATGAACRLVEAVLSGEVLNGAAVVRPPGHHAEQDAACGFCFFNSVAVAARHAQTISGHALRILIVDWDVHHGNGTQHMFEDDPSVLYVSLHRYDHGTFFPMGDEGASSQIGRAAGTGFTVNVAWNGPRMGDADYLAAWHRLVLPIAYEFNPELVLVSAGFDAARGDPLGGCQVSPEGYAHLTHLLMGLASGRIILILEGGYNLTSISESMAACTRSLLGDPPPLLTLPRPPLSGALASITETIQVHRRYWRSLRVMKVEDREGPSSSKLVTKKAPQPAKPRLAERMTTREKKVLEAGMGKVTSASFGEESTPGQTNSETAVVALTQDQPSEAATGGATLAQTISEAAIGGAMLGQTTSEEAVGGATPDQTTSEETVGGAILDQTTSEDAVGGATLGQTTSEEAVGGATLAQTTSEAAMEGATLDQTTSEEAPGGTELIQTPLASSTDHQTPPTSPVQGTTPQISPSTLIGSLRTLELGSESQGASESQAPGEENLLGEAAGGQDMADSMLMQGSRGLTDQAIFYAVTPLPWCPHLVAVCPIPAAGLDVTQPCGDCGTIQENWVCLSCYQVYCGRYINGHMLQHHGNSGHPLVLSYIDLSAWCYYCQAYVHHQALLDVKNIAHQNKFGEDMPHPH
Briefly: HDAC6 activity assay. Format: biochemical. Summed up:
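Enzyme was incubated with serially diluted test compound in DMSO and ZMAL (added from a 126 μM solution) for 90 min at 37 °C. Stop solution (33 μM trichostatin A, 6 mg/mL trypsin) was added, followed by 30 min at 37 °C. Fluorescence read at Ex 390 / Em 460 nm.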

Assay [2] has as its system PC-3M-luc cells. The assay can be described thus: Migration assay. Format: cell-based, human.

The term IC50 denotes the concentration that gives 50% inhibition.

In the case of `Cc1cc(C)nc(SCC(=O)Nc2ncc(Cc3cccc(OCc4cn(Cc5ccc(OCCN6CCOCC6)cc5)nn4)c3)s2)n1` [Compound 12], the IC50 in assay [1] is more than 100 µM. Further, the “concentration-dependent effect on cell migration” value in assay [2] is on record as “concentration-dependent inhibition of migration”.
